# Source: PubChem BioAssay
# Most compounds without a hit are left out; they make up all but 3.8% or so of the library.
# hERG rescue = shields human hERG channel from block by proarrhythmic agents | CHO-hERG, FluxOR thallium flux, dofetilide IC70 present | activation (rescue from dofetilide block), less the hit threshold, % at 10 µM | AID 1511 | 310,000 tested, 0.51% active | Q12809;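 active means activation above the mean of controls blocked by dofetilide plus 5 SD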;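 further: thallium influx through hERG after potassium depolarization seen as dye fluorescence rise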
# Target sequence (Q12809 whole entry, looked up): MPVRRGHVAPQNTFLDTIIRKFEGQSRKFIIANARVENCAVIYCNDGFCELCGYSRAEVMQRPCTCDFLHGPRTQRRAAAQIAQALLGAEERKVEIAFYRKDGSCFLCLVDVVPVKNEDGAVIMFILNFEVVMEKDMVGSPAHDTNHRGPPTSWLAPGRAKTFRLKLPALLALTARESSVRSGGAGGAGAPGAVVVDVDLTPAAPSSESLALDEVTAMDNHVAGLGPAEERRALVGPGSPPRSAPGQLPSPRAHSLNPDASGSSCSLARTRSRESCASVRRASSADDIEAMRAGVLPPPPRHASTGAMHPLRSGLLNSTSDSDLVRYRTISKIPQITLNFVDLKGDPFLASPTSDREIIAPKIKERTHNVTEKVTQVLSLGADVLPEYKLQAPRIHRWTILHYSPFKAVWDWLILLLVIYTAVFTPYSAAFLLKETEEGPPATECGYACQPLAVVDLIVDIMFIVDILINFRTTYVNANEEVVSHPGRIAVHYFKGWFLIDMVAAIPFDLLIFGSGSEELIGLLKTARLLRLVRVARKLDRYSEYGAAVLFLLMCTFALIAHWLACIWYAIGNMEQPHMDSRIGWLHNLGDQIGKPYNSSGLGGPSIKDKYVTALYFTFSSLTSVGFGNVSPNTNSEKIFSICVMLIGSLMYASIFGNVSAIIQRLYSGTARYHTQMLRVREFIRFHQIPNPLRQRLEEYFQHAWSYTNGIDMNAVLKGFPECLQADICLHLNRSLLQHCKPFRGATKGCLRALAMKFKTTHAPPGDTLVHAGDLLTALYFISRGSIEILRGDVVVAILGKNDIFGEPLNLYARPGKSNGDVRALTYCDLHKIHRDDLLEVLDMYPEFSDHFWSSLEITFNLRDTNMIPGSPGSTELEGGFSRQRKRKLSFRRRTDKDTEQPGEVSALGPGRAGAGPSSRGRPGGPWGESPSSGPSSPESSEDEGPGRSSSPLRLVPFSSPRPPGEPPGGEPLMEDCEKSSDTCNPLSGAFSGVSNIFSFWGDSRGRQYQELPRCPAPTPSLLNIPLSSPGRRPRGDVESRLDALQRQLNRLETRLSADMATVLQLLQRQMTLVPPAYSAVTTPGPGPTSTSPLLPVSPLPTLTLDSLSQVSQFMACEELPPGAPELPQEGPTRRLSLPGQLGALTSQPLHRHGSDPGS
# KCNK9 block = blocks the human KCNK9 two-pore domain potassium channel | Q9NPC2 | HEK293 KCNK9, FluxOR thallium flux fluorescence; stronger effect = lower value | B-score at 10 µM | 310,000 tested, 1.2% active | AID 488922;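 active means ratio B-score over 3 SD below the library mean, with starting fluorescence within 5 SD of its mean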;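 further: negative B-score means less thallium flux so channel inhibition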
# Kir21 inh = Kir2.1 (mouse) channel inhibition; AID 1672; P35561; B-score at 10 µM; HEK293-Kir2.1, FluxOR thallium flux fluorescence; stronger effect = lower value; 310,000 tested, 0.85% active;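 active means fluorescence ratio B-score at or below minus 3 SD of library scores, with starting-brightness B-score within 2 SD, cut at about -4.2 in these data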;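 further: channel flux triggered by added potassium and thallium sulfate stimulus; B-score of peak minus minimum fluorescence over baseline after thallium stimulus; more negative B-score means stronger Kir2.1 block with less thallium influx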
# KCNQ1 inh = blocks the human KCNQ1 potassium channel. CHO-K1 KCNQ1, FluxOR thallium flux fluorescence; stronger effect = higher value. P51787. 310,000 tested, 1.3% active. B-score at 10 µM;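 active means compounds whose thallium flux B-score, printed positive for inhibition, exceeds three library SD while starting fluorescence stays within three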;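 further: channel opened by potassium depolarization with thallium stimulus after 20 min compound exposure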
# KCNQ1 act = potentiates or activates the human KCNQ1 potassium channel. P51787. CHO-K1 KCNQ1, thallium flux FluxOR fluorescence; stronger effect = higher value. B-score at 10 µM. 310,000 tested, 0.35% active. AID 2648;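 active means fluorescence ratio B-score, a plate-corrected score, at least three library SD, with initial intensity B-score within 5 SD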
#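 Material: CHO-K1 cells stably expressing KCNQ1. Medium: assay buffer for compound exposure, DMSO matched across wells. Reagent: K+/Tl+ depolarizing stimulus. Compound dosing: single-concentration screen. Times: 37 °C overnight plating, 90-min dark dye load, 20-min compound pretreatment. Technique: FluxOR Tl+ flux fluorescence.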
# KCNK3 block = human KCNK3 channel inhibition, primary screen; O14649; CHO-KCNK3 thallium flux, FluxOR fluorescence; stronger effect = lower value; B-score at 10 µM; 340,000 tested, 0.84% active; AID 602410;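 active means B-score under library mean minus 4 SD, starting fluorescence ratio at most library mean plus 5 SD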;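 further: more negative B-score means stronger inhibition of thallium flux through KCNK3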
# * = called active by the depositor; i = inactive; . = no result given.
SMILES,hERG rescue,KCNK9 block,Kir21 inh,KCNQ1 inh,KCNQ1 act,KCNK3 block
Cc1cc(Cl)c(OCCOCCN2CCC(C)CC2)c(Br)c1,-7.9,i,-5.16*,i,i,i
COc1cccc(CN2CCCC(C(=O)c3ccc4c(c3)OCO4)C2)c1OC (centres undefined),-6.1,i,-0.12,i,i,i
O=C(C[C@H]1C[C@H](C(=O)N2CCCCC2)[C@@]2(CCc3ccccc3)c3[nH]c4ccc(Cl)cc4c3CCN2C1=O)NCc1cccc(C(F)(F)F)c1,.,.,.,.,.,i
COC(=O)C1=C(C)NC(C)=C(C(=O)O[C@@H]2CCCN(Cc3ccccc3)C2)[C@@H]1c1cccc([N+](=O)[O-])c1,-15.4,i,0.63,7*,i,i
CCCN(CC(=O)Nc1ccccc1C)C(=O)Cc1coc2cc(C)ccc12,-16.3,i,0.99,i,i,i
Cc1ccc(-c2nn(-c3ccccc3)cc2/C=N/n2c(-c3ccncc3)n[nH]c2=S)cc1,-2.8,i,-1.26,i,i,i
N#CC1c2ccccc2C=CN1C(=O)c1ccccc1 (centres undefined),-8.3,i,0.3,i,i,i
O=C(O)c1cccc(CSc2nc(-c3ccccc3)cc(C(F)(F)F)n2)c1,-17.5,i,0.09,i,i,i
CCCC(=O)Nc1cccc(NC(=O)c2ccc(C)c([N+](=O)[O-])c2)c1,-13.8,i,-4.82*,i,i,i
O=C1CC(O)(C(F)(F)F)Oc2c1ccc1ccccc21 (centres undefined),6.8*,i,0.51,i,8*,i
O=C(/C=C/c1cn(CC(O)CN2CCCCC2)c2ccccc12)c1ccccc1 (centres undefined),-20.9,i,-3.95,i,i,i
COc1ccc(CCNCc2cc(C)n(-c3ccc(OC)cc3)c2C)cc1,-11.7,i,-4.75*,i,i,i
Cc1cc(Nc2ccc(Cl)cc2)nc(NCc2ccccc2)n1,-18.1,i,-6.99*,i,i,i
O=C(NC(=S)Nc1ccc(N2CCOCC2)c(Cl)c1)C(c1ccccc1)c1ccccc1,-6.2,i,0.72,6*,i,i
CCOC(=O)N1CCN(CC(=O)Nc2cc3c(cc2C(C)=O)OCO3)CC1,-4.0,i,-0.5,i,i,i
CC(C)C(=O)NCCc1nc2ccccc2n1CCc1ccccc1,-9.8,i,-1.08,i,i,i
Cn1c2ccccc2c(=O)c2ccc(C#Cc3ccc(N)cc3)cc21,-16.7,-7.34*,0.21,i,i,i
COC(=O)C1=C(C)N=C2SCCC(=O)N2C1/C=C/c1ccccc1 (centres undefined),-6.1,i,0.06,i,i,-8.92*
CCCNC(=O)c1ccccc1NC(=O)c1ccc(CSc2ccccc2)cc1,-3.0,i,0.2,6*,i,i
c1ccc(Nc2nc(NCc3ccco3)c3ccccc3n2)cc1,-22.6,i,-16.6*,i,i,i
O=C(C(Cc1ccccc1)n1cccc1)N1CCN(Cc2ccccc2)CC1 (centres undefined),-22.1,i,1.58,i,i,i
O=c1oc2cc(O)ccc2cc1S(=O)(=O)c1ccccc1,-9.1,i,-0.41,i,i,i
Cc1c(NC(=O)c2ccc(S(=O)(=O)N3CCOCC3)cc2)c(=O)n(-c2ccccc2)n1C,-12.2,i,1.2,i,i,i
CC1Cc2ccccc2N1S(=O)(=O)c1cccc(C(=O)NCc2ccncc2)c1 (centres undefined),.,.,.,.,.,-9.55*
Cc1ccc(NC(=O)CSc2cccc[n+]2[O-])c([N+](=O)[O-])c1,0.3,i,-0.86,i,i,i
SMILES,hERG rescue,KCNK9 block,Kir21 inh,KCNQ1 inh,KCNQ1 act,KCNK3 block
NS(=O)(=O)c1ccc(NC(=S)Nc2ccc(OCc3ccccc3)cc2)cc1,-3.9,i,2.5,i,30*,i
Cc1ccc(-c2n[nH]c(=S)nc2-c2ccc(C)cc2)cc1,6.7*,i,-0.46,i,i,i
Nc1ccc(N=Nc2ccccc2)cc1[N+](=O)[O-],.,.,.,.,.,i
Clc1ccc(CN(Cc2ccccc2)C(c2cccs2)c2nnnn2C2CCCC2)cc1 (centres undefined),-9.0,i,-0.03,i,i,i
O=C1CN(S(=O)(=O)c2cccc(Br)c2)CCN1,.,.,.,.,.,i
Cc1ccc(S(=O)(=O)N2CCCCC2)cc1NC(=O)Cn1ncc(Cl)c(Cl)c1=O,.,.,.,.,.,i
COCCn1nnnc1C(c1cccs1)N1CCN(c2cc(C)ccc2C)CC1 (centres undefined),-7.8,-7.98*,-0.96,i,i,-9.2*
CCOC(=O)N1[C@@H]2C=C(C)[C@@H]2[C@@H]2[C@@H](C)C(=O)N21,-4.9,i,0.2,i,i,i
CCCCCCCNC(=O)C1(CC2CC(c3ccc(Cl)cc3)=NO2)CCN(C(=O)OC(C)(C)C)CC1 (centres undefined),-10.0,i,-0.09,8*,i,i
OC1(c2nc3ccccc3[nH]2)CCCCC1,-2.4,i,1.12,i,i,i
Cc1nc2ccccc2c(=O)n1CCCN1CCOCC1,5.8*,i,-0.67,i,i,i
CCN(CCCNC(=O)c1cc2c(-c3cccc(OC)c3)nn(C)c2s1)Cc1ccccc1,-13.4,i,-3.91,i,i,i
CCC1CSC(=Nc2ccc(C)cc2)N1C(=O)CN1C(=O)NC2(CCCC2)C1=O (centres undefined),-11.1,i,-0.54,i,i,i
COc1ccc(CNc2ncc(-c3ccc(Br)cc3)n2C)cc1OC,-7.0,i,-0.17,i,i,i
NC(=O)c1cc(NC(=O)CCc2nc3ccccc3s2)cc(C(N)=O)c1,-7.6,i,-0.11,i,i,i
CC(Oc1ccc(Cl)cc1Cl)c1nc(-c2ccc(NC(=O)c3ccccn3)cc2)no1 (centres undefined),-13.3,i,-1.23,i,i,i
Cc1ccc(C)c2[nH]c(=O)c(CN(Cc3ccco3)S(=O)(=O)c3ccc4c(c3)OCCO4)cc12,-15.1,i,-0.25,6*,i,i
CC1CCN(c2ccccc2NC(=S)NC(=O)c2cccs2)CC1,-2.2,i,-0.02,i,14*,i
CCC(=O)Nc1cccc(NC(=S)NC(=O)c2ccc(Cl)cc2Cl)c1,-4.4,i,-0.09,i,i,i
Cc1onc(-c2ccccc2Cl)c1C(=O)NCc1cccnc1,-6.2,i,0.74,i,i,i
O=C(Nc1ccc(Cl)cc1)c1cccs1,-14.5,-7.22*,0.61,i,i,i
CC(=O)NCCNc1ccc([N+](=O)[O-])cc1C#N,5.8*,i,0.86,i,i,i
Nc1c(-c2ccccc2Cl)cnn1-c1cccc([N+](=O)[O-])c1,-11.6,-7.62*,1.06,i,i,i
CCCn1c(SCC(=O)c2c(C)[nH]c(C)c2C(=O)OCC)nc2ccccc21,-15.8,i,-4.27*,i,i,i
COc1ccccc1CNCC(=O)Nc1ccccc1-n1cccc1,-11.9,i,-4.54*,i,i,i
CC(C)c1cc(C(N)=O)c(NC(=O)c2cccc(COc3ccc(Cl)cc3)c2)s1,-9.3,i,0.7,i,i,i
